An excerpt weighted towards active compounds, which were near 4.1% of everything screened.
KCNQ1 inh – inhibitors of human KCNQ1 channel, primary screen, cell-based, thallium flux, high-throughput. actives 1.3% (n = 310,000). CHO-K1 KCNQ1, FluxOR thallium flux fluorescence; stronger effect = higher value. Potassium voltage-gated channel subfamily KQT member 1 (Homo sapiens), P51787. B-score at 10 µM;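 active = compounds whose thallium flux B-score, printed positive for inhibition, exceeds three library SD while starting fluorescence stays within three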;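 also: channel opened by potassium depolarization with thallium stimulus after 20 min compound exposure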
hERG rescue – hERG rescue from dofetilide block, primary screen, cell-based, CHO-hERG, FluxOR thallium flux, dofetilide IC70; dofetilide IC70 present; activation (rescue from dofetilide block), less the hit threshold, % at 10 µM; actives 0.51% (n = 310,000);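 active = activation above the mean of controls blocked by dofetilide plus 5 SD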;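 also: thallium influx through hERG after potassium depolarization seen as dye fluorescence rise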
KCNQ1 act – potentiators or activators of KCNQ1 channel, primary screen, cell-based, thallium flux, high-throughput; CHO-K1 KCNQ1, thallium flux FluxOR fluorescence; stronger effect = higher value; B-score at 10 µM; actives 0.35% (n = 310,000); AID 2648, 2010;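 active = fluorescence ratio B-score, a plate-corrected score, at least three library SD, with initial intensity B-score within 5 SD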
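Test system: CHO-K1 cells stably expressing KCNQ1 / Medium: assay buffer / Also added: depolarizing K+/Tl+ stimulus, K2SO4 and Tl2SO4 each 12.5 mM in 5x stock / Incubation: 90 min dye loading and 20 min compound exposure, both at room temperature / Signal: thallium influx via FluxOR fluorescence, kinetic imaging / Evaluation: B score of baseline-normalized fluorescence ratio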
KCNK9 block – KCNK9 potassium channel inhibitors, primary screen, HEK293 cells, thallium flux | FluxOR thallium flux fluorescence; stronger effect = lower value | actives 1.2% (n = 310,000) | B-score at 10 µM | Potassium channel subfamily K member 9 (Homo sapiens), Q9NPC2;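 active = ratio B-score over 3 SD below the library mean, with starting fluorescence within 5 SD of its mean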;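 also: negative B-score means less thallium flux so channel inhibition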
KCNK3 block – human KCNK3 channel inhibitors, primary screen, CHO cells, FluxOR thallium flux, B-score; FluxOR fluorescence; stronger effect = lower value; B-score at 10 µM; actives 0.84% (n = 340,000);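 active = B-score under library mean minus 4 SD, starting fluorescence ratio at most library mean plus 5 SD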;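 also: more negative B-score means stronger inhibition of thallium flux through KCNK3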
KCC2 mod – KCC2 cotransporter modulators, thallium flux, primary screen, cell-based, HEK293 KCC2, FluoZin-2 fluorescence, MLSMR; KCC2 cells, thallium flux FluoZin-2 fluorescence; B-score of Tl+ flux slope (higher = more flux/activation; lower = inhibition) at 10 µM; actives 2.2% (n = 190,000); AID 1456, 2008;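 active = thallium flux slope and its plate-corrected score both differing from the plate sample mean at a set confidence after two filtering rounds, in either direction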;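 also: slope of fluorescence scaled to starting intensity during 10 to 20 s after thallium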
Target sequence (Q9H2X9 whole entry, looked up): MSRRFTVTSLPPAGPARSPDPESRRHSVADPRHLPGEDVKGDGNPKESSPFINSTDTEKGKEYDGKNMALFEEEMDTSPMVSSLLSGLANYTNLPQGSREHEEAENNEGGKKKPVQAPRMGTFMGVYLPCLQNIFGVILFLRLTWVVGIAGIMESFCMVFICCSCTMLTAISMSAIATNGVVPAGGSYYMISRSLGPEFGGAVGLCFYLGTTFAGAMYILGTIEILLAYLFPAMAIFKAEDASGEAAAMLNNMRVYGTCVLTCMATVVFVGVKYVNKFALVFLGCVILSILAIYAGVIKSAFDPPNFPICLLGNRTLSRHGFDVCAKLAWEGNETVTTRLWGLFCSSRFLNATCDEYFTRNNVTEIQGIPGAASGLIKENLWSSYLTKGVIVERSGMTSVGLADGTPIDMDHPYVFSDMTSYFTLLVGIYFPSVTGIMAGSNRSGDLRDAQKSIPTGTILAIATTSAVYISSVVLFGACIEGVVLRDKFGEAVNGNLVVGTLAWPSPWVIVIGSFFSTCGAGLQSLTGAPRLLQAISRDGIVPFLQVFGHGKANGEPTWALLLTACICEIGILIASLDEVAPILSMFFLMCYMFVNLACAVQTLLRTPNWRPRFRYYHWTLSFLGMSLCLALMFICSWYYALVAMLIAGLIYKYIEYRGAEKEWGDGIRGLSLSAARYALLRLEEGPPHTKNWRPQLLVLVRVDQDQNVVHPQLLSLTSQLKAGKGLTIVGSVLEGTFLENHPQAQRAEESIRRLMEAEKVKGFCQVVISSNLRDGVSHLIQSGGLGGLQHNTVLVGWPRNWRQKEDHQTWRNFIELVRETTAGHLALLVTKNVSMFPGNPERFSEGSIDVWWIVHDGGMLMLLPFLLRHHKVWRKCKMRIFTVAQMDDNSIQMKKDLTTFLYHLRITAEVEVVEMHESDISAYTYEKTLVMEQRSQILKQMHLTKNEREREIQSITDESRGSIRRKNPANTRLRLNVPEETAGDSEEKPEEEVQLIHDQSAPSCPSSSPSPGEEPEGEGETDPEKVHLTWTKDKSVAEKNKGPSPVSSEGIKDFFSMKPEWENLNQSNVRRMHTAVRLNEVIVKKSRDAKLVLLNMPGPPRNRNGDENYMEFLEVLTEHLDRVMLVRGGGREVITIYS
KCC2 secondary – KCC2 modulators in sodium-free buffer, confirmation, cell-based, HEK293 KCC2, thallium flux, secondary assay. actives 15% (n = 3,700). shares compounds with KCC2 mod. normalised thallium flux (F/F0 slope) at 10 µM. FluoZin2 fluorescence; stronger effect = higher value;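 active = thallium flux slope above the same plate's solvent-only control mean plus 3 SD; inconclusive = the two replicate wells disagree; inactive = no significant difference from solvent-only control wells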
KCC2 bumet counter – thallium flux persisting under bumetanide in KCC2 cells, confirmation, counter-screen for KCC2 modulator project, cell-based, HEK293 KCC2, FluoZin2, secondary assay 3 | HEK293-KCC2 + bumetanide/ouabain; stronger effect = higher value | actives 49% (n = 3,700) | normalized thallium flux at 10 µM | shares compounds with KCC2 mod;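 active = thallium entry rate above the same plate's blocked-transporter control wells by more than 3 SD; inconclusive = the two repeat wells disagree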;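 also: raw slope of fluorescence over initial fluorescence between 10 and 20 s after thallium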
KCC2 sec2 – KCC2 modulators without ouabain present, confirmation, cell-based, HEK293 KCC2, thallium flux, FluoZin2, secondary assay 2; normalized thallium flux at 10 µM; thallium flux FluoZin2 fluorescence; actives lie on both sides; F/F0 rise rate, 10–20 s post-thallium; actives 23% (n = 3,700); shares compounds with KCC2 mod;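 active = thallium flux slope more than 3 SD above or below the plate's solvent-only control mean, mostly below; inconclusive = the two repeat wells disagreed; inactive = no significant shift from solvent-only controls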;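 also: raw slope with 0.1% DMSO as baseline and bumetanide as block control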
HEK293 Tl flux – thallium flux modulation in parental HEK cells, confirmation, counter-screen for KCC2 modulator project, cell-based, counterscreen 1; shares compounds with KCC2 mod; HEK293 parental cells, thallium flux FluoZin2, ouabain; baseline-ratio fluorescence slope, 10–20 s after thallium; thallium flux rate (normalised fluorescence) at 10 µM; actives 46% (n = 3,700);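 active = thallium flux rate significantly above the same plate's solvent-only control wells, beyond their mean plus 3 SD; inconclusive = the two replicate wells gave conflicting results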
KCC2 ouabain – KCC2 inhibitors and activators, ouabain retest, confirmation, HEK-KCC2 cells. shares compounds with KCC2 mod. actives 48% (n = 3,700). HEK293-KCC2, thallium flux FluoZin2 fluorescence; bidirectional: low = inhibitor, high = activator. raw Tl+ flux slope (below DMSO = inhibition, above = activation) at 10 µM. AID 1717, 2009;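 active = thallium flux slope beyond 3 SD from same-plate DMSO control mean in most replicates, usually higher, sometimes lower; inconclusive = repeat tests gave conflicting results; inactive = no significant difference from controls in most replicates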;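 also: slope of initial-normalized fluorescence between seconds 10 and 20 after thallium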
HEK counter2 – native HEK Tl+ uptake effects, second counter-screen – HEK cells, counterscreen 2, counter-screen for KCC2 modulator project, confirmation | shares compounds with KCC2 mod | HEK293 parental, thallium flux FluoZin-2 fluorescence slope | thallium flux slope at 10 µM | actives 33% (n = 3,700) | AID 1718, 2009;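 active = thallium flux slope above the same plate's solvent-control mean plus 3 SD in both duplicate wells; inconclusive = duplicate wells that disagreed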;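 also: run without ouabain in cells lacking the KCC2 cotransporter; slope of fluorescence scaled to its starting value between 10 and 20 s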
Active calls of the source: *; i = inactive; ? = inconclusive; . = no result shown.

SMILES	KCNQ1 inh	hERG rescue	KCNQ1 act	KCNK9 block	KCNK3 block	KCC2 mod	KCC2 secondary	KCC2 bumet counter	KCC2 sec2	HEK293 Tl flux	KCC2 ouabain	HEK counter2
COc1cc(C=O)ccc1OCCOc1ccccc1[N+](=O)[O-]	i	-11	i	i	i	-1.2	.	.	.	.	.	.
CSc1nsc(N/N=C/c2ccc3c(c2)OCO3)c1C#N	i	-8	i	i	i	8.2*	0.0095	0.0068	0.035	0.0043	0.02	0.012
S=c1[nH]nc(-c2ccc(Cl)cc2)n1/N=C/C=C/c1ccco1	i	-2	i	i	i	30*	0.016*	0.11*	0.039	0.036*	0.038*	0.015*
CCn1c(SCC(=O)N(Cc2ccccc2)C2CCS(=O)(=O)C2)nc2ccccc2c1=O (stereo not drawn)	i	-3	i	i	i	.	0.0075	0.012*	0.03	0.011*	?	0.013*
CCc1cc(-c2n[nH]c(=S)n2Cc2ccccc2)cs1	i	-6	i	i	i	15*	0.0067	0.02*	0.03	0.016*	?	0.011*
COc1ccccc1C(=O)N/N=C/c1ccc(Cl)s1	i	-10	i	i	i	-1.9	.	.	.	.	.	.
CCOC(=O)Cn1c(=O)oc2cc(S(=O)(=O)N3CCc4ccccc43)ccc21	i	-13	i	i	i	-3.3*	0.0092	0.006	0.031	0.0083	0.021	0.011
O=C(OCC(=O)N1CCCc2ccccc21)c1ccc(F)c(S(=O)(=O)N2CCOCC2)c1	i	-17	i	i	i	.	.	.	.	.	.	.
CN(C)CCCNc1nc(-c2ccccc2)nc2ccccc12	i	-10	i	i	i	.	.	.	.	.	.	.
COc1ccc(C)cc1NC(=O)CN(c1ccccc1F)S(C)(=O)=O	i	-10	i	i	i	.	0.0081	0.0058	0.03	0.007	0.02	0.009
Fc1ccccc1-n1cc(-c2ccccc2)[nH]c1=S	i	-2	i	i	i	70*	0.019*	0.12*	?	0.046*	0.08*	0.02*
O=C(Nc1nnc(-c2ccc3c(c2)CCCC3)o1)C1CCCCC1	i	-1	i	i	i	0.76	.	.	.	.	.	.
Cc1cccc(NC(=O)c2ccc(COc3ccccc3)o2)n1	i	-6	i	i	i	.	.	.	.	.	.	.
Cc1nn(-c2ccccc2)c(C)c1/C=N/NC(=O)c1cc(C2CC2)[nH]n1	i	-2	i	i	i	.	0.0075	0.0046	0.026	0.0071	0.015*	0.0088
O=C1c2ccccc2C(=O)N1CC1c2ccccc2CCN1C(=O)CN1CCOCC1 (stereo not drawn)	i	-6	i	i	i	0.37	.	.	.	.	.	.
O=C(N/N=C/c1cn(-c2ccccc2)nc1-c1ccc2c(c1)OCCO2)c1ccncc1	i	-11	i	i	i	0.88	.	.	.	.	.	.
O=C(Cn1cnc2c(nnn2Cc2ccccc2)c1=O)N1CCN(c2ccccc2)CC1	i	-15	i	i	i	-4.5*	0.0065	0.0065	0.032	0.0086	0.014*	0.011
Cc1sc2ncn(CC(=O)NCCCC(=O)N3CCN(c4ccccc4)CC3)c(=O)c2c1C	i	-7	i	i	i	0.65	.	.	.	.	.	.
O=C(O)CSc1cccc[n+]1[O-]	i	-4	i	i	i	0.2	.	.	.	.	.	.
COc1cc(OC)cc(C(=O)NC(=S)N2CCCCCC2)c1	i	10*	i	i	i	74*	0.034*	0.11*	0.04*	0.062*	0.083*	0.021*
CC(=C1SC(=S)NC1=O)c1ccccc1	.	.	.	.	i	.	.	.	.	.	.	.
O=C(O)CC/C(=C\c1cccc(NC(=O)c2ccccc2Cl)c1)c1nc2ccccc2s1	i	-11	i	i	i	-2.3*	0.007	0.0051	?	0.0077	?	0.012
CC1CCN(S(=O)(=O)c2ccc(NC(=O)C3CC3)cc2)CC1	i	-6	i	i	i	.	.	.	.	.	.	.
COc1ccc(CN(C(=O)c2nsc(Cl)c2Cl)C(C(=O)NC2CCCC2)c2ccc(OC)cc2)cc1 (stereo not drawn)	i	-12	i	i	i	0.32	.	.	.	.	.	.
CCC(CC)NC(=O)COC(=O)c1ccc(NS(=O)(=O)c2ccc3c(c2)OCCO3)cc1	i	-12	i	i	i	2.7*	0.0088	0.0074	0.03	0.0069	0.02	0.01*
CCC(=O)Nc1ccc(-c2ccc(N3CCN(C)CC3)nn2)cc1	i	-8	i	i	i	.	.	.	.	.	.	.
COc1ccc(C(C(=O)NC2CCCC2)N(Cc2ccco2)C(=O)c2snc(C(N)=O)c2N)cc1OC (stereo not drawn)	i	-15	i	i	i	.	.	.	.	.	.	.
S=c1nc2ccccc2c2nc(-c3ccccc3)[nH]n12	i	-13	i	i	i	32*	0.03*	0.046*	0.036	0.013*	0.041*	0.017*

Screening results from PubChem.
